This is an account of results in ChEMBL document CHEMBL4819119, “Design and evaluation of 1,2,3-dithiazoles and fused 1,2,4-dithiazines as anti-cancer agents” (Bioorg Med Chem Lett, 2021).

Each structure is given as a SMILES string. Converted amounts (≈) assume the structure as drawn.

Assay [1] is described as follows: Cytotoxicity against human WS1 cells assessed as reduction in cell viability incubated for 72 hrs by alamar blue assay. Format: cell-based. Particulars: WS1, 72 h. A digest of the protocol: (§1)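 Cells seeded in 384-well plates and dosed 24 h after plating, in quadruplicate. Viability was read by alamarBlue fluorescence at 72 h. IC50 came from nonlinear regression as the mean of 4 replicates. Growth media carried 10% FBS and 1% pen/strep: UCH1/UCH2 in 4:1 IMDM:RPMI-1640 in gel-coated flasks; A431, PANC1 and WS1 in DMEM; DU145 and MCF7 in MEM; 5637 in RPMI-1640.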

In assay [2] the test system is 5637. Put plainly: Cytotoxicity against human 5637 cells assessed as reduction in cell viability incubated for 72 hrs by alamar blue assay. Format: functional, cell-based. The settings on record: Homo sapiens, 5637, 72 h. The essentials:
as §1

The nature of assay [3]: Cytotoxicity against human UCH1 cells assessed as reduction in cell viability incubated for 72 hrs by alamar blue assay. Particulars: UCH1, 72 h. In kind it is functional, cell-based. The essentials: as §1
For assay [4], the target named is T1, Neutral amino acid transporter B(0) (Homo sapiens, UniProt Q15758).
T1 sequence (Q15758 whole entry): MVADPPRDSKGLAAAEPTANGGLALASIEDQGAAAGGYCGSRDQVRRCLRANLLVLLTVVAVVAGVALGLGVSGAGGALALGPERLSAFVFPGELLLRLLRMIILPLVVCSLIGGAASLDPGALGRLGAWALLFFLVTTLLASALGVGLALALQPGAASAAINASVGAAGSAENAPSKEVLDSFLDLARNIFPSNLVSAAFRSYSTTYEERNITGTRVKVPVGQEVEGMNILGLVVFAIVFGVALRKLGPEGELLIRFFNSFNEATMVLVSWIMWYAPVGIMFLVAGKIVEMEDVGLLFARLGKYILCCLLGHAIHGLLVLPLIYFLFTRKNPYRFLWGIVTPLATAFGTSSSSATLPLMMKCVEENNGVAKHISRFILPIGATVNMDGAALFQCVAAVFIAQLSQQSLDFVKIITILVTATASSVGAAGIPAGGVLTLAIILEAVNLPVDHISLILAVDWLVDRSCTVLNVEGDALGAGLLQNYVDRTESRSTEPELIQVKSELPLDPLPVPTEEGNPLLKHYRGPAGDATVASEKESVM
The assay is described as follows: Inhibition of ASCT2 (unknown origin).

In a further assay the test system is A-431. The assay is described as follows: Cytotoxicity against human A-431 cells assessed as reduction in cell viability incubated for 72 hrs by alamar blue assay. Format: functional, cell-based. Particulars: A-431, 72 h. A digest of the protocol: as §1
The test system of assay [5] is PANC-1. Put plainly: Cytotoxicity against human PANC1 cells assessed as reduction in cell viability incubated for 72 hrs by alamar blue assay. In kind it is functional, cell-based. Particulars: PANC-1, 72 h. The essentials: as §1
In another assay the test system is MCF7. The assay is described as follows: Cytotoxicity against human MCF7 cells assessed as reduction in cell viability incubated for 72 hrs by alamar blue assay. Particulars: MCF7, 72 h. In kind it is functional, cell-based. A digest of the protocol: as §1
For assay [6], the system named is DU-145. Put plainly: Cytotoxicity against human DU-145 cells assessed as reduction in cell viability incubated for 72 hrs by alamar blue assay. Format: functional, cell-based. The settings on record: DU-145, 72 h. A digest of the protocol: as §1
The nature of assay [7]: Cytotoxicity against human UCH2 cells assessed as reduction in cell viability incubated for 72 hrs by alamar blue assay. In kind it is functional, cell-based. Particulars: UCH2, 72 h. The essentials: as §1
Assay [8] has as its system PANC-1. The assay is described as follows: Cytotoxicity against human PANC1 cells assessed as reduction in cell viability incubated upto 72 hrs by MTT assay. In kind it is functional, cell-based. Particulars: PANC-1, 72 h.
For a further assay, the system named is L1210. Put plainly: Cytotoxicity against mouse L1210 cells. Format: functional, cell-based.
Another assay concerns K562. The assay is described as follows: Cytotoxicity against human K562 cells. In kind it is functional, cell-based.
A further assay concerns Cryptococcus neoformans. The assay is described as follows: Antifungal activity against Cryptococcus neoformans. In kind it is functional.
Assay [9] concerns DU-145. The assay is described as follows: Cytotoxicity against human DU-145 cells. In kind it is functional, cell-based.
Assay [10] has as its system 5637. The assay is described as follows: Cytotoxicity against human 5637 cells assessed as reduction in cell viability incubated for 3 hrs by MTT assay. Particulars: Homo sapiens, 5637, 3 h. Format: functional, cell-based.
Assay [11] concerns Feline immunodeficiency virus. The assay is described as follows: Antiviral activity against Feline immunodeficiency virus. In kind it is functional, organism-based.
The next assay relates to Listeria monocytogenes. The assay is described as follows: Antibacterial activity against Listeria monocytogenes. Format: functional.
A further assay concerns Enterococcus faecalis. Put plainly: Antibacterial activity against Enterococcus faecalis. In kind it is functional.
Another assay relates to Staphylococcus aureus. Put plainly: Antibacterial activity against Staphylococcus aureus. Format: functional.

Consider `CC.FC(F)(F)Oc1ccc(/N=c2\ssnc2Cl)cc1Cl`, for which the IC50 in [1] was over 100 µM; in the assay on 5637 [2], 33 µM; in assay [3], over 100 µM; in assay [4] it was 8.1 µM; in the assay on A-431, over 100 µM; in the assay with PANC-1 [5], over 100 µM. In addition, the IC50 with MCF7 stood at 88 µM; with DU-145 [6], 32 µM; in assay [7], 43 µM.
Turning to `Cc1[nH]c2ccccc2c1CCNCc1ccc(/C=C/C(=O)NO)cc1` [PANOBINOSTAT], the IC50 in the assay with PANC-1 [8] was determined as 1 µM.
With `N#Cc1cnn(CCc2ccccc2)c1/N=c1\ssnc1Cl`, the IC50 came out at 5 µM in the assay on L1210 and 3 µM with K562.
`N#Cc1ccccc1/N=c1\ssnc1Cl` yielded an MIC against Cryptococcus neoformans of 8 µg/mL (≈ 31.5 µM).
With `CC(=O)O[C@@]12CO[C@@H]1C[C@H](O)[C@@]1(C)C(=O)[C@H](O)C3=C(C)[C@@H](OC(=O)[C@H](O)[C@@H](NC(=O)OC(C)(C)C)c4ccccc4)C[C@@](O)([C@@H](OC(=O)c4ccccc4)[C@H]21)C3(C)C` [DOCETAXEL ANHYDROUS], 0.005 µM corresponded to half-maximal inhibition in the assay on DU-145 [9] (IC50).
As for `COc1ccc(/N=c2\ssnc2Cl)cc1`, in the assay with Cryptococcus neoformans, the MIC came out at 8 µg/mL (≈ 30.9 µM).
As to `Cc1ccc(Nc2nccc(N(C)c3ccc4c(C)n(C)nc4c3)n2)cc1S(N)(=O)=O` [PAZOPANIB], the IC50 in the assay on 5637 [10] is 15 µM.
Take `CCOC(=O)c1c2n[se]sc-2c(Cl)c1Cl`: the EC50 in [11] worked out at 0.082 µM.
As to `Cc1cc(/N=c2\ssnc2Cl)n(Cc2ccccc2)n1`, the IC50 in [1] was determined as 15 µM; with 5637 [2], 2.1 µM; in assay [3] it was 33 µM; in the assay with A-431, 27 µM; in the assay on PANC-1 [5] it was 26 µM; with MCF7 it was 18 µM. The IC50 was found to be 10 µM with DU-145 [6] and 30 µM in assay [7].
In the case of `FC(F)(F)Oc1ccc(/N=c2\ssnc2Cl)cc1Br`, the 50% inhibitory concentration (IC50) in [1] was over 100 µM; with 5637 [2] it was 36 µM; in assay [3], 34 µM; in the assay with A-431 it was 100 µM; with PANC-1 [5], over 100 µM; with MCF7, 73 µM. Besides, the IC50 in the assay on DU-145 [6] was 52 µM; in [7], 85 µM.
Regarding `Clc1nss/c1=N\c1ccccc1`, the MIC in the assay with Listeria monocytogenes, against Enterococcus faecalis and in the assay on Staphylococcus aureus was 16 µg/mL (≈ 70 µM) in each case.
For `CCOC(=O)c1c2nssc-2c(Cl)c1Cl`, it took 0.31 µM to reach a half-maximal effect in assay [11] (EC50).
